Experimental data: ChEMBL document CHEMBL4041524, “Synthesis and Characterization of a Novel γ-Aminobutyric Acid Type A (GABAA) Receptor Ligand That Combines Outstanding Metabolic Stability, Pharmacokinetics, and Anxiolytic Efficacy” (J Med Chem, 2016)
pEC50: −log10 of the molar value. Calls of active or inactive are those of the source. No cut-off for these calls is given here.

Legend:
[1] = target: T1, GABA-A receptor; alpha-3/beta-3/gamma-2 (Homo sapiens, UniProt P18507+P28472+P34903); experiment: Binding affinity to human GABAA alpha3beta3gamma2 receptor expressed in HEK293 cells assessed as GABA-induced membrane potential change preincubated for 3 mins followed by addition of GABA measured after 3 mins by FLIPR assay; type: cell-based
T1 sequence (P18507 whole entry): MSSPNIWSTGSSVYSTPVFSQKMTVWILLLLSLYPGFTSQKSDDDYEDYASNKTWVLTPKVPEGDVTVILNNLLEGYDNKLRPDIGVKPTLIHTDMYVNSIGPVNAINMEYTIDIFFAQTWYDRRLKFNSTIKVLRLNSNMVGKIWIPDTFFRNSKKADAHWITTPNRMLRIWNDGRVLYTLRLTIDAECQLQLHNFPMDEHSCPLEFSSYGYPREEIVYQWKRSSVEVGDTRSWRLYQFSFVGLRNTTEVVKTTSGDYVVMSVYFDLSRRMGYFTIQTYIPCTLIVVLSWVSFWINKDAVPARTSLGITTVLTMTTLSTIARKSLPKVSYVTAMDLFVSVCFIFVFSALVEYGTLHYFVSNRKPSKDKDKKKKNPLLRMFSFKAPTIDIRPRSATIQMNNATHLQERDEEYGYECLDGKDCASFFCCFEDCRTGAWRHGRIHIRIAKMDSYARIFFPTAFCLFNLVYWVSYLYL
T1 sequence (P28472 whole entry): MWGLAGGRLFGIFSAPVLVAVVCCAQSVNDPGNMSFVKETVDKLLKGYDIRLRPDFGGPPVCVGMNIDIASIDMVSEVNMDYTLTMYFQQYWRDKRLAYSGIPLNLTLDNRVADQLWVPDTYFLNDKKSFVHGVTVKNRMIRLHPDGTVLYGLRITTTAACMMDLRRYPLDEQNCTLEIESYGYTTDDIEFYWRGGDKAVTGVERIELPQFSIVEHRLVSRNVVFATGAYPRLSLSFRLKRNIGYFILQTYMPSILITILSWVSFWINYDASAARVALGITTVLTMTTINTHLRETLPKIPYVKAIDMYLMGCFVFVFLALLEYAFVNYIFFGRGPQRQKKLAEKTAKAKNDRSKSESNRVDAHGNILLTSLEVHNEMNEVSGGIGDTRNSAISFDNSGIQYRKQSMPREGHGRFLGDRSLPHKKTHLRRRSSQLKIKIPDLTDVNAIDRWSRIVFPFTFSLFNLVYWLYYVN
T1 sequence (P34903 whole entry): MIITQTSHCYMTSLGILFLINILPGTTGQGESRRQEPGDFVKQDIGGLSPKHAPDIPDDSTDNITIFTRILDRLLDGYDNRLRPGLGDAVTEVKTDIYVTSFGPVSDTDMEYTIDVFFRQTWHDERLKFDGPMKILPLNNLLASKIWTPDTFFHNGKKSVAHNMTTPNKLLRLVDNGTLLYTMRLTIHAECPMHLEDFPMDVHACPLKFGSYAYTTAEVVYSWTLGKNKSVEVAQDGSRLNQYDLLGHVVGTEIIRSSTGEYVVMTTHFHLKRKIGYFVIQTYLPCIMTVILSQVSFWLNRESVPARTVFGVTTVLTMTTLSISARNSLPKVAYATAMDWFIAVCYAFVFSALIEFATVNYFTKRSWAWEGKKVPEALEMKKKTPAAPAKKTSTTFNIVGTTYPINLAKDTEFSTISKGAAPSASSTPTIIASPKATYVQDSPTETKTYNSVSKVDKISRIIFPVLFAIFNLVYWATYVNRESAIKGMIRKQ
Method in brief: (§1)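 Stably transfected HEK293T cells expressing α1β3γ2 (n = 2) or α3β3γ2 (n = 1) GABAARs. Membrane potential was read as fluorescence changes on a FLIPR Tetra, and EC50 was derived.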

Liver [2] = experiment: Metabolic stability in human liver microsomes assessed as compound remaining at 4 uM measured after 30 mins in presence of NADPH by LC-MS/MS analysis; type: ADME, microsome; conditions: 0.5 h
Method in brief: (§2)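 Human, mouse or rat liver microsomes were incubated with compound at 4 μM final for 30 min at 37 °C (n = 1). Percent of parent remaining was quantified by LC-MS/MS.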

Liver [3] = experiment: Metabolic stability in mouse liver microsomes assessed as compound remaining at 4 uM measured after 30 mins in presence of NADPH by LC-MS/MS analysis; type: ADME, microsome; conditions: 0.5 h; method in brief: as §2
Liver [4] = experiment: Metabolic stability in rat liver microsomes assessed as compound remaining at 4 uM measured after 30 mins in presence of NADPH by LC-MS/MS analysis; type: ADME, microsome; conditions: 0.5 h; method in brief: as §2
[5] = Cytotoxicity against HEK293T cells assessed as viable cells measured after 18 hrs by CellTiter-Glo assay; type: cell-based, HEK-293T; conditions: human, read-out: LD50
Method in brief: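 HEK293T cells were exposed to compound for 18 h (n = 4). Viable cells were quantified with CellTiter-Glo, and LD50 was derived.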

[6] = target: T2, GABA-A receptor; alpha-1/beta-3/gamma-2 (Homo sapiens, UniProt P14867+P18507+P28472); experiment: Binding affinity to human GABAA alpha1beta3gamma2 receptor expressed in HEK293 cells assessed as GABA-induced membrane potential change preincubated for 3 mins followed by addition of GABA measured after 3 mins by FLIPR assay; type: cell-based; method in brief: as §1
T2 sequence (P14867 whole entry): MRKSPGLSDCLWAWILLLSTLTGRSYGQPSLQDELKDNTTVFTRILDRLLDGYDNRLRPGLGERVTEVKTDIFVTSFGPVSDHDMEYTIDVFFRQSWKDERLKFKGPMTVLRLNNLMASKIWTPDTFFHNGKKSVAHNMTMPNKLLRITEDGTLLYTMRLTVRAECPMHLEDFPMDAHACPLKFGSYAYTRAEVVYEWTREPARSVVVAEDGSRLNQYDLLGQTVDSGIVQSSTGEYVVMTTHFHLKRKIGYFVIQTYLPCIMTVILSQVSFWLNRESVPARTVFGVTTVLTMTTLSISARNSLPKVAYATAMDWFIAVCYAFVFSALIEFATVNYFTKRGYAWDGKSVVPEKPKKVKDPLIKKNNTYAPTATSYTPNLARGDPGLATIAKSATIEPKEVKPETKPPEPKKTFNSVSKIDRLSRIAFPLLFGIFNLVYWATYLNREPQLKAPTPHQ
T2 sequence (P18507 whole entry): T1 sequence (P18507 whole entry)
T2 sequence (P28472 whole entry): T1 sequence (P28472 whole entry)

[7] = Total plasma concentration in Sprague-Dawley rat at 10 mg/kg, po measured after 60 mins by LC-MS/MS analysis; type: ADME, organism-based
Method in brief: (§3)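 Sprague-Dawley rats (n = 3 per time point) were given 10 mg/kg p.o. Total plasma concentrations were taken at 15, 30, 60 and 120 min. Brain levels of the dosed ligand and of the carboxylic acid metabolite were taken at 60 or 120 min.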

[8] = Drug uptake in Sprague-Dawley rat brain at 10 mg/kg, po measured after 60 mins by LC-MS/MS analysis; type: ADME, organism-based; conditions: read-out: Drug uptake; method in brief: as §3
Mus musculus [9] = experiment: Anxiolytic-like activity in Swiss Webster mouse marble burying model of anxiety assessed as suppression of marble burying activity at 10 mg/kg, ip administered 30 mins prior to test relative to vehicle-control; type: functional, organism-based
Method in brief: (§4)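 Male NIH Swiss Webster mice (n = 10) received vehicle or compound at 10 or 30 mg/kg i.p. 30 min before marble burying testing. Sedation-like behaviour was noted by observation. Analysis was ANOVA with Dunnett's test vs vehicle.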

Mus musculus [10] = experiment: Anxiolytic-like activity in Swiss Webster mouse marble burying model of anxiety assessed as suppression of marble burying activity at 30 mg/kg, ip administered 30 mins prior to test relative to vehicle-control; type: functional, organism-based; method in brief: as §4
Mus musculus [11] = experiment: Toxicity in Swiss Webster mouse assessed as sedation-like behavior at 30 mg/kg, ip measured after 30 mins; type: organism-based; conditions: in vivo, 0.5 h; method in brief: as §4
Mus musculus [12] = experiment: Toxicity in Swiss mouse assessed as change in motor coordination by measuring number of falls from the rotating rod at 10 mg/kg, ip administered 30 mins prior to testing measured for 2 mins by rotarod test relative to control; type: organism-based; conditions: in vivo
Method in brief: (§5)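 The same mice used for marble burying were placed on a rotarod at 4 r.p.m. for 2 min. No fall was scored success, one fall partial, and two falls failure.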

Mus musculus [13] = experiment: Toxicity in Swiss mouse assessed as change in motor coordination by measuring number of falls from the rotating rod at 30 mg/kg, ip administered 30 mins prior to testing measured for 2 mins by rotarod test relative to control; type: organism-based; conditions: in vivo; method in brief: as §5

In the case of `C#Cc1ccc2c(c1)C(c1ccccn1)=NCc1c(-c3nc(CC)no3)ncn1-2`, the pEC50 [1] was 5.52, the Stability (Liver [2]) was 91% and the Stability (Liver [3]) was 92%. It also gave a Stability (Liver [4]) of 97%, a CC50 at 18 h [5] greater than 100 µM and a pEC50 [6] of less than 4.70. For the same compound, the concentration at 1 h [7] was 1720 nM, the concentration at 1 h [8] was 3090 nM and the Activity (Mus musculus [9]) was “Active”. For the same compound, the Activity (Mus musculus [10]) was “Active”, the Activity (Mus musculus [11]) was “Toxic” and the Activity (Mus musculus [12]) was “Toxic”. For the same compound, the Activity (Mus musculus [13]) was “Toxic”.
